Where a SMILES comes first, the peptide text is derived from it.
Experiments:
Format in all cases: functional
Acinetobacter sp. [1] = assay: Antibacterial activity against Acinetobacter sp. M13523 clinical isolate expressing blaOXA-51 gene by microdilution test
Outline: (§1)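 MIC by standard broth microdilution following CLSI recommendations, in Mueller Hinton broth supplemented with Ca²⁺ (20-25mg/L) and Mg²⁺ (10-12.5mg/L); peptides tested against a panel of multi-resistant clinical isolates plus ATCC reference strains.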

Staphylococcus aureus [2] = assay: Antibacterial activity against Staphylococcus aureus M6820 clinical isolate expressing mecA gene by microdilution test
Outline: (§2)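 MIC by standard broth microdilution following CLSI recommendations, in Mueller Hinton broth supplemented with Ca²⁺ (20-25 mg/L) and Mg²⁺ (10-12.5 mg/L); ATCC reference strains included in the panel.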

[3] = tested on: Staphylococcus saprophyticus; assay: Antibacterial activity against Staphylococcus saprophyticus M4070 clinical isolate expressing mecA gene by microdilution test; outline: as §2
Acinetobacter sp. [4] = assay: Antibacterial activity against Acinetobacter sp. M5277 clinical isolate expressing blaPER gene by microdilution test; outline: as §1
Enterococcus faecalis [5] = assay: Antibacterial activity against Enterococcus faecalis M6383 clinical isolate expressing vanA gene by microdilution test; outline: as §1
Enterococcus faecium [6] = assay: Antibacterial activity against Enterococcus faecium M2304 clinical isolate expressing vanA gene by microdilution test; outline: as §1
Enterococcus faecalis [7] = assay: Antibacterial activity against Enterococcus faecalis M6534 clinical isolate expressing vanB gene by microdilution test; outline: as §1
Staphylococcus aureus [8] = assay: Antibacterial activity against Staphylococcus aureus P33 clinical isolate expressing msrA gene by microdilution test; outline: as §2
Klebsiella pneumoniae [9] = assay: Antibacterial activity against Klebsiella pneumoniae M9375 clinical isolate expressing blaCTX-M-2, blaTEM-1 and blaSHV-1 gene by microdilution test; outline: as §1
Klebsiella pneumoniae [10] = assay: Antibacterial activity against Klebsiella pneumoniae M5825 clinical isolate expressing blaGES-3 and blaCTX-M-2 gene by microdilution test; outline: as §1
Staphylococcus aureus [11] = assay: Antibacterial activity against Staphylococcus aureus P239 clinical isolate expressing ermC gene by microdilution test; outline: as §2
Escherichia coli [12] = assay: Antibacterial activity against Escherichia coli M9884 by microdilution test; outline: as §1
[13] = tested on: Staphylococcus haemolyticus; assay: Antibacterial activity against Staphylococcus haemolyticus M2976 clinical isolate expressing mecA gene by microdilution test; outline: as §2
Enterococcus gallinarum [14] = assay: Antibacterial activity against Enterococcus gallinarum M2685 clinical isolate expressing vanC1 and vanA gene by microdilution test; outline: as §1
Klebsiella pneumoniae [15] = assay: Antibacterial activity against Klebsiella pneumoniae M11245 clinical isolate expressing blaKPC-2 and blaPER-2 gene by microdilution test; outline: as §1
Acinetobacter sp. [16] = assay: Antibacterial activity against Acinetobacter sp. M9013 clinical isolate expressing blaOXA-51 and blaIMP gene by microdilution test; outline: as §1
Escherichia coli [17] = assay: Antibacterial activity against Escherichia coli M9209 clinical isolate expressing blaKPC-2 gene by microdilution test; outline: as §1
Klebsiella pneumoniae [18] = assay: Antibacterial activity against Klebsiella pneumoniae M9491 clinical isolate expressing blaMOX gene by microdilution test; outline: as §1
Enterococcus faecalis [19] = assay: Antibacterial activity against Enterococcus faecalis ATCC 29212 by microdilution test; outline: as §1
Enterococcus faecium [20] = assay: Antibacterial activity against Enterococcus faecium M6261 by microdilution test; outline: as §1
Escherichia coli [21] = assay: Antibacterial activity against Escherichia coli ATCC 25922 by microdilution test; outline: as §1
Pseudomonas aeruginosa [22] = assay: Antibacterial activity against Pseudomonas aeruginosa M5470 by microdilution test; outline: as §2
[23] = tested on: Staphylococcus epidermidis; assay: Antibacterial activity against Staphylococcus epidermidis M2931 by microdilution test; outline: as §2
Acinetobacter sp. [24] = assay: Antibacterial activity against Acinetobacter sp. M5179 clinical isolate expressing blaOXA-51 gene by microdilution test; outline: as §1
Pseudomonas aeruginosa [25] = assay: Antibacterial activity against Pseudomonas aeruginosa PCOS12 by microdilution test; outline: as §2
Acinetobacter sp. [26] = assay: Antibacterial activity against Acinetobacter sp. M7489 clinical isolate expressing blaOXA-51 and blaTEM gene by microdilution test; outline: as §1
Enterococcus faecalis [27] = assay: Antibacterial activity against Enterococcus faecalis M4992 clinical isolate expressing vanA gene by microdilution test; outline: as §1
Staphylococcus cohnii = assay: Antibacterial activity against Staphylococcus cohnii M6767 clinical isolate expressing mecA gene by microdilution test; outline: as §2
Enterococcus faecalis [28] = assay: Antibacterial activity against Enterococcus faecalis M4899 clinical isolate expressing vanB gene by microdilution test; outline: as §1
Escherichia coli [29] = assay: Antibacterial activity against Escherichia coli PNEU23 clinical isolate expressing blaOXA-GIII and blaTEM-1 gene by microdilution test; outline: as §1
Staphylococcus warneri = assay: Antibacterial activity against Staphylococcus warneri M6823 clinical isolate expressing mecA gene by microdilution test; outline: as §2
Pseudomonas aeruginosa [30] = assay: Antibacterial activity against Pseudomonas aeruginosa M7712 clinical isolate expressing blaSPM gene by microdilution test; outline: as §2
[31] = tested on: Staphylococcus epidermidis; assay: Antibacterial activity against Staphylococcus epidermidis M2923 by microdilution test; outline: as §2
Pseudomonas aeruginosa [32] = assay: Antibacterial activity against Pseudomonas aeruginosa M11005 clinical isolate expressing blaKPC-2 gene by microdilution test; outline: as §1
Enterococcus gallinarum [33] = assay: Antibacterial activity against Enterococcus gallinarum M2723 clinical isolate expressing vanC1 and vanA gene by microdilution test; outline: as §1

MIC90 (Acinetobacter sp. [1]) [µg/mL] | MIC90 (Staphylococcus aureus [2]) [µg/mL] | MIC90 [3] [µg/mL] | MIC90 (Acinetobacter sp. [4]) [µg/mL] | MIC90 (Enterococcus faecalis [5]) [µg/mL] | MIC90 (Enterococcus faecium [6]) [µg/mL] | MIC90 (Enterococcus faecalis [7]) [µg/mL] | MIC90 (Staphylococcus aureus [8]) [µg/mL] | MIC90 (Klebsiella pneumoniae [9]) [µg/mL] | MIC90 (Klebsiella pneumoniae [10]) [µg/mL] | MIC90 (Staphylococcus aureus [11]) [µg/mL] | MIC90 (Escherichia coli [12]) [µg/mL] | MIC90 (Enterococcus gallinarum [14]) [µg/mL] | MIC90 (Klebsiella pneumoniae [15]) [µg/mL] | MIC90 (Acinetobacter sp. [16]) [µg/mL] | MIC90 (Escherichia coli [17]) [µg/mL] | MIC90 (Klebsiella pneumoniae [18]) [µg/mL] | MIC90 (Enterococcus faecalis [19]) [µg/mL] | MIC90 (Enterococcus faecium [20]) [µg/mL] | Compound | MIC90 [13] [µg/mL] | further results
32 | 128 | 8 | 32 | 128 | 4 | 256 | 32 | 32 | 64 | 32 | 64 | 16 | 32 | 32 | 64 | 128 | 128 | 16 | CC[C@H](C)[C@H](N)C(=O)N[C@@H](CC(C)C)C(=O)N[C@@H](CCCNC(=N)N)C(=O)N[C@@H](Cc1c[nH]c2ccccc12)C(=O)N1CCC[C@H]1C(=O)N[C@@H](Cc1c[nH]c2ccccc12)C(=O)N[C@@H](Cc1c[nH]c2ccccc12)C(=O)N1CCC[C@H]1C(=O)N[C@@H](Cc1c[nH]c2ccccc12)C(=O)N[C@@H](CCCNC(=N)N)C(=O)N[C@@H](CCCNC(=N)N)C(=O)N[C@@H](CCCCN)C(N)=O.Cl.Cl.Cl.Cl.Cl [OMIGANAN PENTAHYDROCHLORIDE] (H-ILRWPWWPWRRK-NH2) | 4 | MIC90 (Escherichia coli [21]): 64 µg/mL; MIC90 (Pseudomonas aeruginosa [22]): 512 µg/mL; MIC90 [23]: 16 µg/mL; MIC90 (Acinetobacter sp. [24]): 32 µg/mL; MIC90 (Pseudomonas aeruginosa [25]): 512 µg/mL; MIC90 (Acinetobacter sp. [26]): 8 µg/mL; MIC90 (Enterococcus faecalis [27]): 128 µg/mL; MIC90 (Staphylococcus cohnii): 4 µg/mL; MIC90 (Enterococcus faecalis [28]): 256 µg/mL; MIC90 (Escherichia coli [29]): 32 µg/mL; MIC90 (Staphylococcus warneri): 8 µg/mL; MIC90 (Pseudomonas aeruginosa [30]): 512 µg/mL; MIC90 [31]: 8 µg/mL; MIC90 (Pseudomonas aeruginosa [32]): 512 µg/mL; MIC90 (Enterococcus gallinarum [33]): 16 µg/mL
4 | 128 | 32 | 8 | 128 | 16 | 256 | 128 | 64 | 8 | 64 | 32 | 16 | 16 | 8 | 64 | 64 | 128 | 16 | H-GLLKKWLKKWKEFKRIVGY-NH2 | 8 | MIC90 (Escherichia coli [21]): 32 µg/mL; MIC90 (Pseudomonas aeruginosa [22]): 64 µg/mL; MIC90 [23]: 16 µg/mL; MIC90 (Acinetobacter sp. [24]): 32 µg/mL; MIC90 (Pseudomonas aeruginosa [25]): 64 µg/mL; MIC90 (Acinetobacter sp. [26]): 16 µg/mL; MIC90 (Enterococcus faecalis [27]): 128 µg/mL; MIC90 (Staphylococcus cohnii): 16 µg/mL; MIC90 (Enterococcus faecalis [28]): 128 µg/mL; MIC90 (Escherichia coli [29]): 32 µg/mL; MIC90 (Staphylococcus warneri): 8 µg/mL; MIC90 (Pseudomonas aeruginosa [30]): 64 µg/mL; MIC90 [31]: 16 µg/mL; MIC90 (Pseudomonas aeruginosa [32]): 64 µg/mL; MIC90 (Enterococcus gallinarum [33]): 32 µg/mL
64 | 64 | 8 | 64 | 128 | 8 | 256 | 64 | 16 | 32 | 64 | 32 | 16 | 8 | 32 | 128 | 64 | 128 | 16 | H-RIVQRIKKWLLKWKKLGY-NH2 | 8 | MIC90 (Escherichia coli [21]): 32 µg/mL; MIC90 (Pseudomonas aeruginosa [22]): 64 µg/mL; MIC90 [23]: 8 µg/mL; MIC90 (Acinetobacter sp. [24]): 64 µg/mL; MIC90 (Pseudomonas aeruginosa [25]): 64 µg/mL; MIC90 (Acinetobacter sp. [26]): 64 µg/mL; MIC90 (Enterococcus faecalis [27]): 128 µg/mL; MIC90 (Staphylococcus cohnii): 8 µg/mL; MIC90 (Enterococcus faecalis [28]): 256 µg/mL; MIC90 (Escherichia coli [29]): 32 µg/mL; MIC90 (Staphylococcus warneri): 8 µg/mL; MIC90 (Pseudomonas aeruginosa [30]): 64 µg/mL; MIC90 [31]: 16 µg/mL; MIC90 (Pseudomonas aeruginosa [32]): 128 µg/mL; MIC90 (Enterococcus gallinarum [33]): 16 µg/mL
64 | 64 | 16 | 64 | 128 | 16 | 128 | 32 | 1020 | > 1020 | 32 | 128 | 16 | 1020 | 32 | 128 | 1020 | 64 | 32 | H-WPKWWKWKRRWGRKKAKKRRG-NH2 | 16 | MIC90 (Escherichia coli [21]): 128 µg/mL; MIC90 (Pseudomonas aeruginosa [22]): 128 µg/mL; MIC90 [23]: 16 µg/mL; MIC90 (Acinetobacter sp. [24]): 64 µg/mL; MIC90 (Pseudomonas aeruginosa [25]): 64 µg/mL; MIC90 (Acinetobacter sp. [26]): 64 µg/mL; MIC90 (Enterococcus faecalis [27]): 128 µg/mL; MIC90 (Staphylococcus cohnii): 16 µg/mL; MIC90 (Enterococcus faecalis [28]): 256 µg/mL; MIC90 (Escherichia coli [29]): 128 µg/mL; MIC90 (Staphylococcus warneri): 8 µg/mL; MIC90 (Pseudomonas aeruginosa [30]): 64 µg/mL; MIC90 [31]: 16 µg/mL; MIC90 (Pseudomonas aeruginosa [32]): 64 µg/mL; MIC90 (Enterococcus gallinarum [33]): 32 µg/mL
